From ChEMBL document CHEMBL4689842, “EUbOPEN Chemogenomics Library wave 1” (2021)
Values joined by “and” are separate entries in the source; they are usually repeats but may differ in a detail not shown here. Equal values may be shown once.

System: Fibroblast
Assay: Multiplex assay against human fibroblast
Type: toxicity, cell-based
Summary of the method: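 Imaging took place on a CQ1 microscope at 37°C and 5% CO2 once compound had been added to live cells stained at seeding with Hoechst33342, BioTracker Green Microtubule Cytoskeleton Dye, MitoTracker Red and Annexin V Alexa Fluor 680. CellPathfinder machine-learning gating classed cells as Hoechst high-intensity objects or normal cells, classed normal cells as having healthy, pyknosed or fragmented nuclei, and classed pyknosed cells as mitotic or apoptotic. Tubulin, mitochondrial-mass and membrane-permeability phenotypes are per cents of the healthy-nucleus cells.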

[1] = 12 h, 1 µM, compound concentration 1 uM, replicate 1
[2] = 12 h, 1 µM, compound concentration 1 uM, replicate 2
[3] = 12 h, 10 µM, compound concentration 10 uM, replicate 1
[4] = 12 h, 10 µM, compound concentration 10 uM, replicate 2
[5] = 24 h, 1 µM, compound concentration 1 uM, replicate 1
[6] = 24 h, 1 µM, compound concentration 1 uM, replicate 2
[7] = 24 h, 10 µM, compound concentration 10 uM, replicate 1
[8] = 24 h, 10 µM, compound concentration 10 uM, replicate 2
[9] = 48 h, 10 µM, compound concentration 10 uM, replicate 1
[10] = 48 h, 10 µM, compound concentration 10 uM, replicate 2

## C[C@@]1(C(=O)Nc2ccc(F)nc2)CCCN1c1nc(Nc2cc(C3CC3)n[nH]2)c2cccn2n1 [BMS-754807]
[1]
  Population Apoptotic (%): 63%
  Population Fragmented Nuclei (%): 36%
  Population Healthy Nuclei (%): 50%
  Population Hoechst High Intensity Objects (%): 10%
  Population Membrane Permeable-Phenotype (%): 18%
  Population Mitochondria Different-Phenotype (%): 13%
  Population Mitotic Cells (%): 36%
  Population Normal (%): 89%
  Population Pyknosed Nuclei (%): 13%
  Population Tubulin-Different-Phenotype (%): 69%
  Total Cell Count: 257
[2]
  Population Apoptotic (%): 66%
  Population Fragmented Nuclei (%): 75%
  Population Healthy Nuclei (%): 16%
  Population Hoechst High Intensity Objects (%): 28%
  Population Membrane Permeable-Phenotype (%): 50%
  Population Mitochondria Different-Phenotype (%): 33%
  Population Mitotic Cells (%): 33%
  Population Normal (%): 71%
  Population Pyknosed Nuclei (%): 8%
  Population Tubulin-Different-Phenotype (%): 66%
  Total Cell Count: 52
[3]
  Population Apoptotic (%): 63% and 78%
  Population Fragmented Nuclei (%): 22% and 25%
  Population Healthy Nuclei (%): 42%
  Population Hoechst High Intensity Objects (%): 16% and 15%
  Population Mitotic Cells (%): 36% and 21%
  Population Normal (%): 84%
  Population Pyknosed Nuclei (%): 34% and 16%
  Total Cell Count: 75 and 165
[4]
  Population Apoptotic (%): 80% and 33%
  Population Healthy Nuclei (%): 37% and 58%
  Population Hoechst High Intensity Objects (%): 29% and 13%
  Population Membrane Permeable-Phenotype (%): 17% and 22%
  Population Normal (%): 70% and 86%
  Total Cell Count: 87 and 53
[5]
  Population Apoptotic (%): 63%
  Population Fragmented Nuclei (%): 27%
  Population Healthy Nuclei (%): 55%
  Population Hoechst High Intensity Objects (%): 9%
  Population Membrane Permeable-Phenotype (%): 10%
  Population Mitochondria Different-Phenotype (%): 26%
  Population Mitotic Cells (%): 36%
  Population Normal (%): 90%
  Population Pyknosed Nuclei (%): 16%
  Population Tubulin-Different-Phenotype (%): 70%
  Total Cell Count: 219
[6]
  Population Apoptotic (%): 75%
  Population Fragmented Nuclei (%): 65%
  Population Healthy Nuclei (%): 19%
  Population Hoechst High Intensity Objects (%): 40%
  Population Membrane Permeable-Phenotype (%): 40%
  Population Mitochondria Different-Phenotype (%): 40%
  Population Mitotic Cells (%): 25%
  Population Normal (%): 59%
  Population Pyknosed Nuclei (%): 15%
  Population Tubulin-Different-Phenotype (%): 60%
  Total Cell Count: 44
[7]
  Population Apoptotic (%): 41% and 63%
  Population Fragmented Nuclei (%): 26% and 20%
  Population Healthy Nuclei (%): 53% and 63%
  Population Hoechst High Intensity Objects (%): 21% and 13%
  Population Membrane Permeable-Phenotype (%): 35% and 15%
  Population Mitotic Cells (%): 58% and 36%
  Population Normal (%): 78% and 86%
  Population Pyknosed Nuclei (%): 19% and 15%
  Total Cell Count: 80 and 166
[8]
  Population Apoptotic (%): 60% and 37%
  Population Healthy Nuclei (%): 28% and 47%
  Population Mitochondria Different-Phenotype (%): 25% and 59%
  Population Mitotic Cells (%): 40% and 62%
  Population Normal (%): 68% and 90%
  Total Cell Count: 83 and 51
[9]
  Population Apoptotic (%): 92%
  Population Fragmented Nuclei (%): 35%
  Population Healthy Nuclei (%): 39%
  Population Hoechst High Intensity Objects (%): 27%
  Population Membrane Permeable-Phenotype (%): 23%
  Population Mitochondria Different-Phenotype (%): 28%
  Population Mitotic Cells (%): 7%
  Population Normal (%): 72%
  Population Pyknosed Nuclei (%): 24%
  Population Tubulin-Different-Phenotype (%): 85%
  Total Cell Count: 73
[10]
  Population Apoptotic (%): 70%
  Population Fragmented Nuclei (%): 27%
  Population Healthy Nuclei (%): 56%
  Population Hoechst High Intensity Objects (%): 9%
  Population Membrane Permeable-Phenotype (%): 24%
  Population Mitochondria Different-Phenotype (%): 43%
  Population Mitotic Cells (%): 30%
  Population Normal (%): 90%
  Population Pyknosed Nuclei (%): 15%
  Population Tubulin-Different-Phenotype (%): 100%
  Total Cell Count: 72

## C=CC(=O)Nc1cc2c(Nc3ccc(F)c(Cl)c3)ncnc2cc1OCCCN1CCOCC1.Cl.Cl [CANERTINIB DIHYDROCHLORIDE]
[1]
  Population Apoptotic (%): 73%
  Population Fragmented Nuclei (%): 35%
  Population Healthy Nuclei (%): 53%
  Population Hoechst High Intensity Objects (%): 29%
  Population Membrane Permeable-Phenotype (%): 28%
  Population Mitochondria Different-Phenotype (%): 21%
  Population Mitotic Cells (%): 26%
  Population Normal (%): 70%
  Population Pyknosed Nuclei (%): 10%
  Population Tubulin-Different-Phenotype (%): 83%
  Total Cell Count: 198
[2]
  Population Apoptotic (%): 100%
  Population Fragmented Nuclei (%): 58%
  Population Healthy Nuclei (%): 35%
  Population Hoechst High Intensity Objects (%): 39%
  Population Membrane Permeable-Phenotype (%): 20%
  Population Mitochondria Different-Phenotype (%): 66%
  Population Mitotic Cells (%): 0%
  Population Normal (%): 60%
  Population Pyknosed Nuclei (%): 5%
  Population Tubulin-Different-Phenotype (%): 91%
  Total Cell Count: 110
[3]
  Population Apoptotic (%): 56%
  Population Fragmented Nuclei (%): 35%
  Population Healthy Nuclei (%): 45%
  Population Hoechst High Intensity Objects (%): 13%
  Population Mitotic Cells (%): 43%
  Population Normal (%): 86%
  Population Pyknosed Nuclei (%): 18%
  Population Tubulin-Different-Phenotype (%): 20%
  Total Cell Count: 227
[4]
  Population Apoptotic (%): 57%
  Population Fragmented Nuclei (%): 60%
  Population Healthy Nuclei (%): 31%
  Population Hoechst High Intensity Objects (%): 43%
  Population Membrane Permeable-Phenotype (%): 10%
  Population Mitochondria Different-Phenotype (%): 10%
  Population Mitotic Cells (%): 42%
  Population Normal (%): 56%
  Population Pyknosed Nuclei (%): 7%
  Population Tubulin-Different-Phenotype (%): 27%
  Total Cell Count: 160
[5]
  Population Apoptotic (%): 71%
  Population Fragmented Nuclei (%): 26%
  Population Healthy Nuclei (%): 38%
  Population Hoechst High Intensity Objects (%): 41%
  Population Membrane Permeable-Phenotype (%): 19%
  Population Mitochondria Different-Phenotype (%): 51%
  Population Mitotic Cells (%): 28%
  Population Normal (%): 58%
  Population Pyknosed Nuclei (%): 35%
  Population Tubulin-Different-Phenotype (%): 64%
  Total Cell Count: 137
[6]
  Population Apoptotic (%): 100%
  Population Fragmented Nuclei (%): 59%
  Population Healthy Nuclei (%): 26%
  Population Hoechst High Intensity Objects (%): 39%
  Population Membrane Permeable-Phenotype (%): 23%
  Population Mitochondria Different-Phenotype (%): 76%
  Population Mitotic Cells (%): 0%
  Population Normal (%): 60%
  Population Pyknosed Nuclei (%): 14%
  Population Tubulin-Different-Phenotype (%): 61%
  Total Cell Count: 81
[7]
  Population Apoptotic (%): 79%
  Population Fragmented Nuclei (%): 36%
  Population Healthy Nuclei (%): 50%
  Population Hoechst High Intensity Objects (%): 12%
  Population Membrane Permeable-Phenotype (%): 1%
  Population Mitochondria Different-Phenotype (%): 10%
  Population Mitotic Cells (%): 20%
  Population Normal (%): 87%
  Population Pyknosed Nuclei (%): 12%
  Population Tubulin-Different-Phenotype (%): 11%
  Total Cell Count: 220
[8]
  Population Apoptotic (%): 50%
  Population Fragmented Nuclei (%): 73%
  Population Healthy Nuclei (%): 20%
  Population Hoechst High Intensity Objects (%): 44%
  Population Membrane Permeable-Phenotype (%): 5%
  Population Mitochondria Different-Phenotype (%): 16%
  Population Mitotic Cells (%): 50%
  Population Normal (%): 55%
  Population Pyknosed Nuclei (%): 6%
  Population Tubulin-Different-Phenotype (%): 33%
  Total Cell Count: 159
